# SR-BI DiI-HDL act – enhances SR-BI lipid uptake from DiI-HDL; 0.096% of 320,000 active; CHO ldlA[mSR-BI] cells, DiI-HDL uptake fluorescence, 3 h; 100 = double the neutral-control signal; activation, % at 12.5 µM; AID 504775;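 active means mean replicate activation of at least 60% and every replicate at or above 60%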
#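 Assay system: LDL receptor-deficient CHO ldlA cells overexpressing murine SR-BI / Medium: BSA-supplemented, HEPES-buffered Ham's F12, pH 7.4 / Probe or stimulus: DiI-labelled HDL at 10 µg/mL final / Timing: compound with DiI-HDL co-incubation, 3 h at 37 °C / Technique: bottom-read cell fluorescence after medium removal, ex 550/em 595 nm / Measure: HDL uptake via cellular fluorescence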
# dFosB activator – activators of mouse delta FosB homodimer; P13346; purified delta FosB, TAMRA-CDK5 oligo fluorescence polarization; percent of positive-control signal above neutral wells; activation, % at 25 µM; 0.99% of 340,000 active; AID 493131;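 active means mean activation above about 17%, with every replicate also reaching it, limit read from the data, passing the limit was not always enough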
# SR-BI DiI inh – inhibitors of mouse SR-BI mediated HDL lipid uptake | Q61009 | ldlA[mSR-BI] CHO cells, DiI-HDL uptake fluorescence, 3 h | inhibition, % at 12.5 µM | 0.96% of 320,000 active | AID 488896;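 active means mean replicate inhibition of at least 70% and a set share of replicates each scoring 70 or more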
# CDK5 inh – CDK5/p35 (human) kinase inhibition; Q00535+Q15078; Recombinant CDK5/p35, ADP-Glo luminescence, 60 min; inhibition, % at 10 µM; 0.01% of 330,000 active; AID 488839;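 active means highest replicate inhibition of at least 50% and at least 75% of replicates reaching 50%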
# A number is an active result; i = inactive; nt = not tested or not shown. Hits are enriched below; roughly 2% of the tested compounds scored in any of these assays.
SMILES,SR-BI DiI-HDL act,dFosB activator,SR-BI DiI inh,CDK5 inh
CC(C)(C)c1cc(C(=O)N/N=C/c2ccccc2O)n(-c2ccccc2)n1,i,i,100.1,i
Cc1c(C(=O)O)sc2nc(-c3cccs3)cc(C(F)(F)F)c12,nt,i,nt,i
O=C(N/N=C/c1cc2c(cc1Cl)OCO2)c1ccncc1,i,i,i,i
COc1cc2nc(Nc3ccc(C)c(Cl)c3)nc(N)c2cc1OC,i,59.5,i,i
CCCCNC(=S)N/N=C/c1cccc(OCC)c1O,i,i,i,i
FC(F)(F)c1cccc(NC(=S)N(CCCN2CCCC2)Cc2cccn2Cc2ccc(Cl)cc2)c1,i,44.5,i,i
CC(=O)c1sc2nc(-c3cccs3)cc(C(F)(F)F)c2c1N,i,i,72,i
COc1ccc(-c2cc(C(F)(F)F)nc(SCC(=O)Nc3sc4c(c3C#N)CCC4)n2)cc1,i,i,i,i
Cc1ccc(-c2cc(-c3ccc(C)cc3O)[nH]n2)cc1,i,i,100,i
CC(=O)N1CCN(C(=O)c2cccc(S(=O)(=O)N3CCN(c4ccccc4)CC3)c2)CC1,i,i,i,i
CC(=O)Nc1cccc(OCC(=O)Nc2cccc(S(=O)(=O)N3CCCC3)c2)c1,449.5,i,i,i
COc1ccc(-c2noc(-c3ccc4c(c3)OCO4)n2)cc1,i,i,i,nt
Cc1c(Cl)sn(-c2ccc(Cl)cc2)c1=O,i,i,72,i
O=C(NNC(=O)c1ccccc1O)c1ccc(-c2ccc([N+](=O)[O-])cc2)o1,i,i,121,i
CCOc1cc(/C=C/c2nc3ccccc3s2)ccc1OCC(=O)N1CCOCC1,i,i,77.6,i
Cc1[nH]c2ccccc2c1N=Nc1ccc(F)cc1,i,i,83.1,i
CS(=O)(=O)c1cccc(C(=O)Nc2cccc(S(=O)(=O)N3CCCC3)c2)c1,i,i,82.5,i
C=CCn1c(SCC(=O)N(CC)C2CCS(=O)(=O)C2)nnc1-c1ccccc1 (stereo not drawn),73,i,i,i
Cc1ccc(S(=O)(=O)N(C)c2ccc(OC(=O)CN3C(=O)NC4(CCCC4)C3=O)cc2)cc1,i,i,i,i
COc1ccc(NC(=O)CSc2nc3n[nH]c(C)c3c(=N)n2-c2ccc(Cl)c(C)c2)cc1OC,i,44,i,i
CC(=O)c1cccc(N(C(=O)CNC(=O)c2cccs2)C(C(=O)NCC2CCCO2)c2ccccc2)c1 (stereo not drawn),i,i,i,i
COc1cc(C(=O)N/N=C/c2ccc(OC)c(CN3CCN(c4ccc(F)cc4)CC3)c2)ccc1O,i,39,i,i
C(=N\c1c(-c2ccccc2)nc2n1CCS2)/c1ccccc1,i,i,i,i
O=C(COC(=O)c1c[nH]c2ccccc12)Nc1ccccc1,i,i,i,i
COc1ccc(-c2nc(NC(=O)C3CC(=O)N(c4ccc5c(c4)OCCO5)C3)sc2C)cc1 (stereo not drawn),i,i,74,i
SMILES,SR-BI DiI-HDL act,dFosB activator,SR-BI DiI inh,CDK5 inh
COc1cc(OC)cc(-c2cc3ccc(OC)cc3cn2)c1,i,i,90,i
CCOC(=O)/C=C1\CC(C(=O)OCC)Oc2c(OC)cccc21 (stereo not drawn),i,i,i,i
COc1cccc(-c2c(C(=O)N/N=C/c3ccco3)nnn2-c2nonc2N)c1,i,i,i,i
CC(=O)Oc1ccc(C(=O)Nc2ccccc2C(=O)Nc2ccc(C(=O)O)cc2)cc1,i,i,i,i
O=C(N/N=C/c1ccc([N+](=O)[O-])cc1)c1ccc(COc2ccccc2-c2ccccc2)cc1,i,i,99.3,i
CN(C)S(=O)(=O)c1cccc(NC(=O)c2cccc(S(=O)(=O)N3CCCCCC3)c2)c1,i,i,77.0,i
O=C(COc1ncnc2sccc12)N1CCN(C(=O)c2ccco2)CC1,i,i,i,i
O=C1CCC/C(=N/Nc2ccc(Cl)cc2)C1,i,i,80,i
CCCc1ccc(-c2cc(C(=O)N/N=C/c3ccc([N+](=O)[O-])o3)c3ccccc3n2)cc1,i,i,95,i
CCN(CC)S(=O)(=O)c1ccc(OC)c(NC(=O)CSCc2c(C)noc2C)c1,i,i,i,i
Clc1cccc(-c2cc3nc4c(c(N5CCOCC5)n3n2)CCCC4)c1,i,i,77,i
COc1ccc(/C=C2\SC(=S)N(CCC(=O)NCCc3ccc(O)cc3)C2=O)cc1,i,38.4,i,i
